Key:
[1] = in vitro inhibition against NHE to inhibit the acid induced swelling in human platelets by 50%; type: functional
Outline: (§1)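 Platelet-rich plasma from forearm-vein blood of normal adult men, adjusted to 10 × 10^4/µL. Compound in DMSO added 3 min before sodium propionate buffer (135 mM, pH 6.7, 37 °C), final DMSO 1%. Light transmission at 550 nm recorded; maximum upstroke velocity in the first minute used. 100% inhibition defined by vehicle vs HOE-642 (10^-5 M). IC50 = 50% inhibition of swelling; triplicate experiments.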

Rattus norvegicus [2] = assay: In vivo inhibitory effect on the myocardial infarct size of ischemia-reperfusion injury model of rat. Administered intravenously 5 min before occlusion.; type: functional, Myocardium
Outline: (§2)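 Male Wistar rats (11–12 weeks), anesthetized; left coronary artery occluded 1 h, then reperfused 24 h. Dose 0.1 or 0.3 mg/kg iv, 5 min before occlusion. Area at risk stained with 1% Evans blue; six left-ventricle slices stained with 1% TTC, 37 °C, 10 min. Infarct size expressed as % of area at risk by weight. n = 5–7.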

[3] = In vitro inhibition of acid induced swelling in rat platelets by 50% as a measure of NHE inhibition; type: functional
Outline: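 Platelet-rich plasma from male Wistar rats (13–15 weeks), diluted in saline to 40 × 10^4/µL. Compound in DMSO added 3 min before sodium propionate buffer (135 mM, pH 6.7, 37 °C), final DMSO 1%. Swelling read as the change in 550 nm light transmission 1 min later, corrected with platelet-poor plasma. 100% inhibition defined by vehicle vs HOE-642 (10^-5 M). IC50 from triplicate experiments.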

Rattus norvegicus [4] = assay: In vivo inhibitory effect on the Myocardial Infarct size of Ischemia-Reperfusion Injury model of rat. Administered intravenously 5 min before occlusion.; type: functional, Myocardium; outline: as §2
Rattus norvegicus [5] = assay: In vivo inhibitory effect on the Myocardial Infarct size of Ischemia-Reperfusion Injury model of rat. Administered intravenously […].; type: functional, Myocardium; details: in the assay text read “5 min before” for “2 hr before”
[6] = In vitro inhibition against Na+/H+ exchanger(NHE) by measuring its ability to inhibit the acid induced swelling in human platelets by 50%; type: functional; outline: as §1
Rattus norvegicus [7] = assay: In vivo inhibitory effect on the myocardial infarct size of ischemia-reperfusion injury model of rat administered intravenously 5 min before occlusion; type: functional, Myocardium; outline: as §2

Compound	IC50 [1] [nM]	Inhibition [3] [%]	other results
Cc1ccnc2c1/C(=N/N=C(N)N)CC(c1ccncc1)C2.Cl.Cl (stereo unspecified)	–	25	–
CC(C)c1ccc(C(=O)N=C(N)N)cc1S(C)(=O)=O [CARIPORIDE]	–	–	IC50 [6]: 210 nM; Inhibition (Rattus norvegicus [7]): 28%
Cc1ccnc2c1/C(=N/N=C(N)N)CC(c1c(Cl)cccc1Cl)C2.Cl.Cl (stereo unspecified)	–	23	–
Cc1ccnc2c1/C(=N/N=C(N)N)CC(c1ccccn1)C2.Cl.Cl (stereo unspecified)	–	23	–

More lines, main results first:

IC50 [1] [nM]	Compound	Inhibition [3] [%]	other results
9	CS(=O)(=O)O.CS(=O)(=O)O.Cc1ccnc2c1/C(=N/N=C(N)N)C[C@H](c1ccccc1Cl)C2	–	Inhibition (Rattus norvegicus [2]): 44%
7	CS(=O)(=O)O.CS(=O)(=O)O.Cc1ccnc2c1/C(=N/N=C(N)N)C[C@H](c1cc(Cl)sc1Cl)C2	–	Inhibition (Rattus norvegicus [4]): 43%
13	CS(=O)(=O)O.CS(=O)(=O)O.Cc1ccc(F)cc1[C@H]1C/C(=N\N=C(N)N)c2c(C)ccnc2C1	–	Inhibition (Rattus norvegicus [5]): 33%

— ChEMBL document CHEMBL1135437, “Novel, non-acylguanidine-type Na(+)/H(+) exchanger inhibitors: synthesis and pharmacology of 5-tetrahydroquinolinylidene aminoguanidine derivatives” (J Med Chem, 2002)
